The values that follow come from ChEMBL document CHEMBL2176944, “2-(3-Oxo-1,3-diphenylpropyl)malonic acids as potent allosteric ligands of the PIF pocket of phosphoinositide-dependent kinase-1: development and prodrug concept” (J Med Chem, 2012).

Series [1] relates to L6. Briefly: Cellular uptake in rat L6 cells at 20 uM up to 100 mins by mass spectroscopy analysis. It counts as ADME, cell-based. The settings on record: l6, 100 min.
Series [2] is described as follows: Activation of MSK at 50 uM relative to control.
Series [3] in a line: Activation of MSK at 2 uM relative to control.
Series [4] can be described thus: Activation of RSK at 2 uM relative to control.
A short description of series [5]: Activation of RSK at 50 uM relative to control.
Series [6] has as its target Serine/threonine-protein kinase N2 (Homo sapiens) (UniProt Q16513). Kind of series: Activation of PRK2 at 50 uM relative to control.
The nature of series [7]: Activation of PKA at 50 uM relative to control.
Series [8] deals with Serine/threonine-protein kinase N2 (Homo sapiens) (UniProt Q16513). Kind of series: Activation of PRK2 at 2 uM relative to control.
Serine/threonine-protein kinase N2 (Homo sapiens), sequence (Q16513 whole entry, looked up): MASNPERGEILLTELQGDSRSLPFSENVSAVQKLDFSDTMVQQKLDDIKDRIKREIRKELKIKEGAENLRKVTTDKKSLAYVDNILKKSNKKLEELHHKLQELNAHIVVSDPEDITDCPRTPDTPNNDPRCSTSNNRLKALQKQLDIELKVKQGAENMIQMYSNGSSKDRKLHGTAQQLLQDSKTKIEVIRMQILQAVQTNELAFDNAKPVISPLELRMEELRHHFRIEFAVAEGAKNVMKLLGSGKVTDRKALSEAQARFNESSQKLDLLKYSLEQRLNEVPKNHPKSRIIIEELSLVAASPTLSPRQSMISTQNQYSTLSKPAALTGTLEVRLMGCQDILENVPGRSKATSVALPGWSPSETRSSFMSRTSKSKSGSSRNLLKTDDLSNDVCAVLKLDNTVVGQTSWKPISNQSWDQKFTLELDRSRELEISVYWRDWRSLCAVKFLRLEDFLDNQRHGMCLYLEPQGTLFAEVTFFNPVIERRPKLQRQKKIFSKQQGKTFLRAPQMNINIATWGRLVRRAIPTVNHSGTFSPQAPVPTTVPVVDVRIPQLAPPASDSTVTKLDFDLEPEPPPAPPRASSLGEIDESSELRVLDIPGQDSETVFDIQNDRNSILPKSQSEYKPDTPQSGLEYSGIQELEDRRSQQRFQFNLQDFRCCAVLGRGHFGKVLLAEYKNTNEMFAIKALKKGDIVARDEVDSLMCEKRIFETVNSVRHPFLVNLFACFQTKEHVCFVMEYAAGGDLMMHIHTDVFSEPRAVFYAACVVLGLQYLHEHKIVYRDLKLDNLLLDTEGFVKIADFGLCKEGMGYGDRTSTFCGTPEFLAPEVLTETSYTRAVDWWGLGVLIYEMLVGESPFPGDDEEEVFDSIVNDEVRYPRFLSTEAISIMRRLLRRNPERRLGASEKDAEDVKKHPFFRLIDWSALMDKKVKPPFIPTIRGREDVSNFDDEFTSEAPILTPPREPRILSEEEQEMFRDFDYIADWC
Series [9] in a line: Activation of PKA at 2 uM relative to control.
Series [10] deals with RAC-alpha serine/threonine-protein kinase (Homo sapiens) (UniProt P31749). Briefly: Activation of PKBalpha at 50 uM relative to control.
RAC-alpha serine/threonine-protein kinase (Homo sapiens), sequence (P31749 whole entry): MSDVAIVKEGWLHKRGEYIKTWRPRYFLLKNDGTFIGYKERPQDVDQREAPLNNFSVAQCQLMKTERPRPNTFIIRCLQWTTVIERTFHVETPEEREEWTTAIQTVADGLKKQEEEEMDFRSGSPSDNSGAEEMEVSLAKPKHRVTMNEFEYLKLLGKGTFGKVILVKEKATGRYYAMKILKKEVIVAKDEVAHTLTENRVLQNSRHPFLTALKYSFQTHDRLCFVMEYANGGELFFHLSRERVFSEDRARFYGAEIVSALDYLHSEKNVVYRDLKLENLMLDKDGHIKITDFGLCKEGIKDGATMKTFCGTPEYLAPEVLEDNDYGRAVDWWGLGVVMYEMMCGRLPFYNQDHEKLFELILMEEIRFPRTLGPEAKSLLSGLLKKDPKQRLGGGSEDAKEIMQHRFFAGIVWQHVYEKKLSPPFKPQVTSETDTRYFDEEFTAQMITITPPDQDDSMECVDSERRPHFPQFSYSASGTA
Series [11] has the same target. Briefly: Activation of PKBalpha at 2 uM relative to control.
The target in series [12] is T1, Serine/threonine-protein kinase Sgk1 (Homo sapiens) (UniProt O00141).
T1 sequence (whole entry): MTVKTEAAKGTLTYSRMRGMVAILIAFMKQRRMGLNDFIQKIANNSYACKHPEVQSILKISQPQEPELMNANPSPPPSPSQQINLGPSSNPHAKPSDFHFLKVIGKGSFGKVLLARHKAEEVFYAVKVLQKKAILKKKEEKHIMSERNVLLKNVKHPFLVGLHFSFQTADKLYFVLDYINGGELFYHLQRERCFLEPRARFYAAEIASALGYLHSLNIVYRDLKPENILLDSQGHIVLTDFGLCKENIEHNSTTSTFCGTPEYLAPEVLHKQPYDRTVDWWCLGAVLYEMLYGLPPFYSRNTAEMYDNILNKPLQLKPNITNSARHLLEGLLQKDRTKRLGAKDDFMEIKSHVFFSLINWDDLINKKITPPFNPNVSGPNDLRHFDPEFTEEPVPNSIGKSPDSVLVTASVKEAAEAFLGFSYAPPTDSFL
Kind of series: Activation of SGK at 2 uM relative to control.

For series [13], the target named is T1, Serine/threonine-protein kinase Sgk1 (Homo sapiens). Kind of series: Activation of SGK at 50 uM relative to control.
Series [14] addresses T2, Protein kinase C zeta type (Homo sapiens) (UniProt Q05513).
T2 sequence (whole entry): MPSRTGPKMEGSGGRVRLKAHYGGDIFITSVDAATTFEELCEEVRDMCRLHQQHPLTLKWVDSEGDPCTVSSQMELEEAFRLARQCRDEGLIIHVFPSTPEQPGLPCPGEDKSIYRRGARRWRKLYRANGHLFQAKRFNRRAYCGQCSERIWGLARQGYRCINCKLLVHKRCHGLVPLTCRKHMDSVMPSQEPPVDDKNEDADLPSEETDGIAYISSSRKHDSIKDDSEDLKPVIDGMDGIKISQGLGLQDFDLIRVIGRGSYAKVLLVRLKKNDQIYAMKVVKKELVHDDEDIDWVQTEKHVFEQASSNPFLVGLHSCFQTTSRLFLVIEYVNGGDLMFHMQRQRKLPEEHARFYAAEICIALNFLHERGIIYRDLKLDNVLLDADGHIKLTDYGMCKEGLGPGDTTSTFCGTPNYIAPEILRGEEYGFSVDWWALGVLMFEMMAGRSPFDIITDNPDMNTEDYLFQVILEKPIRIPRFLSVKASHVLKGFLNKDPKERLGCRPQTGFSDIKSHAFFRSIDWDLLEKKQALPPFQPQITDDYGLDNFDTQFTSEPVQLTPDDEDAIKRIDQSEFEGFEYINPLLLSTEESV
Briefly: Activation of PKCzeta at 50 uM relative to control.

For series [15], the target named is T2, Protein kinase C zeta type (Homo sapiens). Kind of series: Activation of PKCzeta at 2 uM relative to control.
The target in series [16] is Ribosomal protein S6 kinase beta-1 (Homo sapiens) (UniProt P23443). Briefly: Activation of S6K1 at 2 uM relative to control.
Ribosomal protein S6 kinase beta-1 (Homo sapiens), sequence (P23443 whole entry, looked up): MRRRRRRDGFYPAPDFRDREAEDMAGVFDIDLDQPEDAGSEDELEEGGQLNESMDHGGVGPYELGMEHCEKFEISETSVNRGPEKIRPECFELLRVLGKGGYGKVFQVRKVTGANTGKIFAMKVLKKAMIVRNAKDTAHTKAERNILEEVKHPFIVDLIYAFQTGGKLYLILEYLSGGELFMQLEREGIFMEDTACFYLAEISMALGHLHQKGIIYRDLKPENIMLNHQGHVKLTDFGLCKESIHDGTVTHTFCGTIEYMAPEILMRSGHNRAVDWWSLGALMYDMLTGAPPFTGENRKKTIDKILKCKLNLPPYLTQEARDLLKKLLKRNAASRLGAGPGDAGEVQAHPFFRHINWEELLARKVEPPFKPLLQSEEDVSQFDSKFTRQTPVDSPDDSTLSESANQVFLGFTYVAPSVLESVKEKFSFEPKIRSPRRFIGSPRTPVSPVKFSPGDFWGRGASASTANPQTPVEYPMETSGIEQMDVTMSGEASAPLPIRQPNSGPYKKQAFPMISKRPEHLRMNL
The target is the same in series [17]. Briefly: Activation of S6K1 at 50 uM relative to control.
Series [18] concerns the target T3, 3-phosphoinositide-dependent protein kinase 1 (Homo sapiens) (UniProt O15530).
T3 sequence (whole entry): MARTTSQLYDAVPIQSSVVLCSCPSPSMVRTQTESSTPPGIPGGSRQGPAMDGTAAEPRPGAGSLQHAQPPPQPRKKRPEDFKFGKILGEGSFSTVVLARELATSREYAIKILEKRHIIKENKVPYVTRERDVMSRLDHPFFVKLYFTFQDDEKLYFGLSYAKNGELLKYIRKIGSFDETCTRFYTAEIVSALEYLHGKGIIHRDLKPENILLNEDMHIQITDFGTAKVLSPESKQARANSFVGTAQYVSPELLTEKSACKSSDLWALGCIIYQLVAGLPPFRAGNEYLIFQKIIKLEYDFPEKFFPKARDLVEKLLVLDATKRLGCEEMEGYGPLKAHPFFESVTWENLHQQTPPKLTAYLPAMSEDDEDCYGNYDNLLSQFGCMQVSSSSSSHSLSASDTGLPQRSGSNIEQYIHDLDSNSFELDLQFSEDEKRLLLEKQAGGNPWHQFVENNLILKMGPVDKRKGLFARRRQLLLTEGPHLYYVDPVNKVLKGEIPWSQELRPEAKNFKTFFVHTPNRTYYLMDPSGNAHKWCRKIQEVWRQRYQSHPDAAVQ
Kind of series: Increase in thermal stability of PDK1 assessed as concentration required to increase 1.5 degC thermal stability by differential scanning fluorimetry. In short, it runs like this: (§1)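 PDK1 (1 μM) in 10 mM HEPES pH 7.5, 150 mM NaCl, 1 mM DTT and 1/1000 SYPRO Orange, with ligand at 1% final DMSO, was heated from 25–70 °C in 0.3 °C steps. Tm came from a Boltzmann fit, and ΔTm is relative to DMSO control, each point from duplicates. EC50 was fitted from ΔTm versus concentration, along with the concentration giving a 1.5 °C shift.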

Series [19] addresses T3, 3-phosphoinositide-dependent protein kinase 1 (Homo sapiens). Briefly: Increase in thermal stability of PDK1 by differential scanning fluorimetry relative to control. In short, it runs like this: as §1
In general terms: In DSF a fluorescence change marks the thermal transition of the protein.

Series [20] deals with T4, 3-phosphoinositide-dependent protein kinase 1 (Homo sapiens, UniProt O15530).
T4 sequence (O15530 whole entry): T3 sequence (whole entry)
Briefly: Increase in thermal stability of PDK1 by differential scanning fluorimetry. In short, it runs like this: as §1

In series [21] the target is T3, 3-phosphoinositide-dependent protein kinase 1 (Homo sapiens). Briefly: Activation of PDK1 using KTFCGTPEYLAPEVRR as substrate and [gamma32P]-ATP/Mg2+ by phosphor imaging analysis relative to control. In short, it runs like this: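 Radioactive kinase assay with 0.25 μM PDK1 and [γ32P]ATP. Phosphorylated peptide was captured on P81 phosphocellulose paper and detected by phosphorimaging. Activation is expressed relative to DMSO control (=100%). AC50 is the concentration giving half-maximal activation. Values are the mean of at least two independent experiments.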

The target is the same in series [22]. Kind of series: Activation of PDK1 in IGF-I-stimulated HEK293 cells assessed as decrease of phosphorylation of PKB T-loop at 50 uM after 2 hrs by Western blot analysis. In kind it is cell-based. In short, it runs like this:
(§2)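 HEK293 cells in DMEM with 10% FBS were serum-starved 24 h, then given 50 μM compound or DMSO for 2 h and stimulated with IGF-I (10 ng/mL) for 20 min. For S6K and PKCζ, cells were first transiently transfected with GST-fusions of full-length S6K[T412E] and PKCζ (PEI). These proteins were pulled down on glutathione sepharose and immunoblotted for activation-loop phosphorylation (S6K Thr229, PKCζ Thr410), normalized to anti-GST. For PKB, untransfected cell lysates were immunoblotted with phospho-specific antibodies.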
A general note: A western blot detects proteins with antibodies after separation by electrophoresis.

For series [23] the target is unchanged. Briefly: Activation of PDK1 in IGF-I-stimulated HEK293 cells assessed as decrease of phosphorylation of PKCzeta at Thr410 at 50 uM after 2 hrs by Western blot analysis. In kind it is cell-based. In short, it runs like this:
as §2

For series [24] the target is unchanged. Briefly: Activation of PDK1 in IGF-I-stimulated HEK293 cells assessed as decrease of phosphorylation of S6K activation loop at 50 uM after 2 hrs by Western blot analysis. In kind it is cell-based. In short, it runs like this: as §2
The subject of series [25] is L6. Briefly: Prodrug conversion in rat L6 cells assessed as production of 2-(3-Oxo-1-phenyl-3-(4-(trifluoromethyl)phenyl)propyl)malonic acid level in cytoplasm at 20 uM […] by HPLC analysis. The note with it: l6, 20 µM. In kind it is ADME, cell-based.
The subject of series [26] is L6. Kind of series: Prodrug conversion in rat L6 cells assessed as production of 2-(3-Oxo-1-phenyl-3-(4-(trifluoromethyl)phenyl)propyl)malonic acid level at 20 uM after 1 hr by mass spectroscopy analysis. The note with it: l6, 1 h. It counts as ADME, cell-based. In short, it runs like this:
(§3)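 Confluent rat L6 cells in serum-free DMEM were exposed to 20 μM ester prodrug for 5–90 min. Cells were then washed with cold PBS, trypsinized and counted. Carbamazepine was added as internal standard, and samples were acidified with HCl and extracted with ethyl acetate. Prodrug and free dicarboxylic acid were quantified by HPLC-MS/MS on a C18 column with TFA-containing gradients. DMSO-treated cells served as control.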

In series [27] the test system is L6. Kind of series: Prodrug conversion in rat L6 cells assessed as prodrug degradation at 20 uM after 1 hr by mass spectroscopy analysis. The settings on record: l6, 1 h. It counts as ADME, cell-based.
Series [28] has as its system L6. Kind of series: Prodrug conversion in rat L6 cells assessed as reduction half life of prodrug at 20 uM […] by mass spectroscopy analysis. It counts as ADME, cell-based. The note with it: l6, 20 µM.
Series [29] relates to L6. Kind of series: Prodrug conversion in rat L6 cells assessed as production of 2-(3-Oxo-1-phenyl-3-(4-(trifluoromethyl)phenyl)propyl)malonic acid level in cytoplasm at 20 uM […] by mass spectroscopy analysis relative to control. In kind it is ADME, cell-based. The settings on record: l6, 20 µM.
The subject of series [30] is L6. Kind of series: Cellular uptake in rat L6 cells at 20 uM after 5 mins by mass spectroscopy analysis. It counts as ADME, cell-based. The settings on record: l6, 5 min. In short, it runs like this:
as §3

The nature of series [31]: Hydrolysis half life of the compound. In kind it is physicochemical. In short, it runs like this: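 Chemical stability of the ester prodrug was measured in cell-free medium at 37 °C, giving the half-life of spontaneous hydrolysis.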
Series [32] addresses T4, 3-phosphoinositide-dependent protein kinase 1. Briefly: Binding affinity to PDK1.

Calls of active or inactive are those of the source. The calls are words filed in the database; no cut-off is given here.

For `O=C(CC(c1ccccc1)C(C(=O)O)C(=O)O)c1ccc(C(F)(F)F)cc1` (racemic), the Drug uptake result with L6 [1] is on record as “Not Active”. The result in series [2], in series [3], in series [4], in [6], in series [8] and in series [9] was inactive. The outcome in series [10], in [11], in series [12], in [13], in series [14] and in [15] was inactive. The Activity in series [5] came out at 140%; in series [7], 80%; in [16], 82%; in series [17], 46%; in series [18], 67.6 µM. The ΔTm in series [19] came to 3.9 °C. In [20], this compound showed an EC50 of 85.8 µM. The max activation in [21] came out at 5.5.
Take `CC(=O)OCOC(=O)C(C(=O)OCOC(C)=O)C(CC(=O)c1ccc(C(F)(F)F)cc1)c1ccccc1` (stereo unspecified): the result in [22] and in series [23] was inactive. In addition, the result in series [24] was Active. The values for the Drug metabolism entry in the series on L6 [25], in the series with L6 [26] and in the series on L6 [27] were “Active”, 80 µM and over 90%, respectively. Also, in the series with L6 [28], the t1/2 was determined as 4.3 min. For the same compound, in the series with L6 [29], the “fold change (FC)” value came out at 67. For the same compound, the Drug uptake entry in the series on L6 [30] is given as “Active”. For the same compound, in [31], the half-life was 4.8 h.
As for H-REPRILSEEEQEMFRDFDYIADWC-OH, the Activity in [18] stood at 3.1 µM. Further, the ΔTm in series [19] came out at 7.3 °C. This compound came in with an EC50 in series [20] of 14.2 µM. The same compound gave a max activation in [21] of 3.4. Further, the affinity in [32], expressed as Kd, was 0.043 µM.

Usually ΔTm stands for the shift of the melting midpoint relative to a reference. What is called EC50 is the concentration giving half of the maximal effect. A lower EC50 goes with a more potent agent. What is called half-life is the time in which the quantity being followed falls by half. Low readings indicate fast loss, high ones slow loss. One may read the Kd as the constant that tells how readily two partners part at equilibrium. Read a low Kd as a tighter complex.
